Drawing on ChEMBL document CHEMBL3286166, “Structure-activity relationships of the truncated norzoanthamines exhibiting collagen protection toward anti-osteoporotic activity” (Bioorg Med Chem, 2014), this text covers Activity for 15 compounds.

For this experiment, the species on record is Rattus norvegicus. The experiment can be described thus: Binding affinity to rat tail type 1 collagen assessed as collagen protection activity against Clostridium histolyticum collagenase-mediated digestion at 10 uM after 180 mins by Sirius red dye based microplate reader analysis relative to norzoanthamine. In a few lines: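 Acid-solubilized rat tail type I collagen diluted to 1.11 mg/mL in 50 mM Tris (pH 7.4) with 100 mM NaCl and 5 mM CaCl₂. Compound in the same buffer added, 5 min at 37 °C. Digestion started with 2 mg/mL Clostridium histolyticum collagenase at 37 °C. Aliquots at 30–180 min stained with Sirius red, 30 min room temperature, then centrifuged. Remaining collagen at 180 min normalized to norzoanthamine; buffer-only negative control; up to five samples per test.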
As to `C[C@H]1C[C@@H]2CN(C(=O)OC(C)(C)C)[C@H](C1)O2`, the Activity amounted to 23%. The same measure for `COC(=O)c1ccccc1-c1ccc(CN2C[C@H]3C[C@H](C)C[C@@H]2O3)cc1`: 25%.

Take `C[C@H]1C[C@@H]2CN3C4=CCCC[C@]4(C)CC[C@@]3(C1)O2`: the Activity turned out to be 31%. The value for `C[C@H]1C[C@@H]2CN(Cc3ccc(-c4ccccc4)cc3)[C@H](C1)O2` was 20%. The same measure for `COCCN1CCC[C@@]2(C)[C@]3(C)CCC[C@]12OC(=O)C3`: 15%. The same measure for `C[C@H]1C[C@@H]2CN(Cc3ccccc3)[C@H](C1)O2`: 47%. Take `CCCCc1ccc(CN2C[C@H]3C[C@H](C)C[C@@H]2O3)cc1`: the Activity is 45%. Turning to `C[C@H]1C[C@@H]2CN[C@H](C1)O2`, the Activity came to 31%. The value for `C[C@H]1C[C@@H]2CN(Cc3ccc4ccccc4c3)[C@H](C1)O2` was 65%; that for `C[C@H]1C[C@@H]2CN3[C@](CC[C@@]4(C)[C@]5(C)CCC[C@]34OC(=O)C5)(C1)O2` was 100%. The value for `COC(=O)C[C@@]1(C)[C@H]2C(=O)C[C@@H]3C(=O)C=C(C)C[C@H]3[C@]2(C)C=C2N3C[C@H]4C[C@H](C)C[C@]3(CC[C@]21C)O4` was 5%; that for `C[C@@]12CCC[C@]3(OC(=O)C1)N(Cc1ccccc1)CCC[C@@]23C` was 11%; that for `COC(=O)c1cccc(CN2C[C@H]3C[C@H](C)C[C@@H]2O3)c1` was 25%. The same measure for `CCCCN1CCC[C@@]2(C)[C@]3(C)CCC[C@]12OC(=O)C3`: 17%; for `C[C@@H]1C[C@H]2CN3[C@@](CC[C@]4(C)[C@@]5(C)CCC[C@@]34OC(=O)C5)(C1)O2`: 76%.
